Screening results deposited in PubChem BioAssay by several laboratories.
H9c2 TAG inh: inhibitors of triacylglycerol accumulation; H9c2 cells, Nile Red lipid (TAG) fluorescence; cells loaded with 200 µM oleic acid; 230,000 compounds, 0.66% hits; inhibition, % at 12.5 µM;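 active means pattern-corrected inhibition of lipid staining of at least 50% with the nuclear-stain viability signal not falling by more than 50%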
GalR3 antagonist: blocks the human galanin receptor 3. 360,000 compounds, 0.44% hits. inhibition, % at 3 µM. HEK293 GalR3-CNG cAMP membrane potential fluorescence; galR3 body fused to GalR1 C-terminus. O60755. AID 651719;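 active means inhibition above the screen-wide average plus 3 SD, cut at about 13% in these data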;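 further: forskolin and galanin both at EC90 stimulate the cells; cAMP rise reported by CNG channel membrane potential dye signal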
MC4R barr agon: human MC4R agonism via beta-arrestin. U2OS MC4R beta-arrestin complementation, luminescence; percent of melanotan II response, DMSO zero. P32245. 360,000 compounds, 0.98% hits. activation, % at 8.9 µM;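 active means activation above a per-plate cutoff, the mean activation of sample wells on that plate plus 3 SD, cut at about 8% in these data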
Target sequence (P32245 whole entry, looked up): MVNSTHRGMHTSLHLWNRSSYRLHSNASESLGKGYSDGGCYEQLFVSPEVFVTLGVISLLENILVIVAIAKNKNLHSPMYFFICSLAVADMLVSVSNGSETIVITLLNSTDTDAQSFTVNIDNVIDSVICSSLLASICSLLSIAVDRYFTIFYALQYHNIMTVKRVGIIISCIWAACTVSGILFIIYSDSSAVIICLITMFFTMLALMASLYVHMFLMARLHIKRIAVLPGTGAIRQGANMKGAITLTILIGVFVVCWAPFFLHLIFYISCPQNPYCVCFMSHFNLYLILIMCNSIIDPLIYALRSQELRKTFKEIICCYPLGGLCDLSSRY
Calb FLC: C. albicans growth modulation with fluconazole; AID 1979; growth inhibition, % (no concentration beside the values); 300,000 compounds, 0.57% hits; C. albicans CaCi-2 + fluconazole, Alamar Blue growth, 48 h;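 active means growth inhibition above about 58% in most replicates, limit read from the data, passing the limit was not always enough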;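 further: all wells also contain fluconazole at 8 µg/ml as a sub-toxic cotreatment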
MC4R antag cAMP: antagonists of human melanocortin 4 receptor (MC4R) | P32245 | MC4R-expressing cells, MTII-stimulated cAMP, LANCE TR-FRET | inhibition, % at 6.5 µM | 360,000 compounds, 0.48% hits;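 active means inhibition above its plate's cutoff, the mean of tested wells on that plate plus 3 SD, cut at about 29% in these data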
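Material – human MC4R-expressing U2OS cells · Repeats – no replicates · Detection – TR-FRET with Eu-cAMP and labeled anti-cAMP, 671 nm · Times – compound 30 min, challenge 1 h, detection 1 h · Compound – single nominal compound dose of 6.5 µM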
Efflux pump mplx: inhibitors of Candida antifungal efflux pumps expressed in yeast; 330,000 compounds, 0.44% hits; S. cerevisiae Candida pump triplex, Nile Red efflux; inhibition, % at 10 µM; AID 485275;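 active means plate passing quality check with inhibition over a set limit, or well fluorescence over plate mean plus 4 SD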;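 further: Nile Red retained in pooled yeast measured as flow cytometry median fluorescence; higher means more Nile Red kept so more efflux inhibition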
MC4R barr ag: human MC4R beta-arrestin agonism confirmation; activation, % at 8.9 µM; U2OS MC4R beta-arrestin recruitment, luminescence; scaled DMSO 0%, Melanotan II 100%; AID 602192; shares compounds with MC4R barr agon; 2,400 compounds, 31% hits;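 active means mean activation across replicates above the hit cutoff set in the earlier primary screen, cut at about 8% in these data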
MOR-DOR barr ag: counter-screen for MC4R agonists: agonists of mu-delta opioid heterodimer; activation, % at 9.2 µM; U2OS PathHunter beta-arrestin, beta-gal luminescence; percent of deltorphin B response, DMSO zero; 2,400 compounds, 5.8% hits; shares compounds with MC4R barr agon;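 active means mean activation across replicates exceeds the hit threshold derived in the earlier primary screen, cut at about 18% in these data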
Large screens that a line does not name were inactive (follow-up assays come after a bar, where shown). Hits are enriched below; roughly 2.9% of the tested compounds scored in any of these assays.

CC(C)NC(=O)C1C(c2ccc(C(F)(F)F)cc2)=Nc2ccccc2N1C(=O)c1cccc2ccccc12 (stereo not given)	none (no result: H9c2 TAG inh, MC4R barr agon, Calb FLC, MC4R antag cAMP, Efflux pump mplx)
CC(C)C(NC(=O)C1(NC(=O)OCc2ccccc2)CCCC1)C(=O)O (stereo not given)	none (no result: Calb FLC, Efflux pump mplx)
CCCCNC(=O)C(NC(=O)c1cccc(C(F)(F)F)c1)C(=O)c1ccccc1 (stereo not given)	none (no result: H9c2 TAG inh, MC4R barr agon, Calb FLC, MC4R antag cAMP, Efflux pump mplx)
O=C(COc1ccc2c(c1)OCO2)Nc1ccc2c(c1)oc1ccccc12	MC4R barr agon 22 (no result: H9c2 TAG inh) | MC4R barr ag 21 | MOR-DOR barr ag inactive
C=CCn1c(SCC(=O)Nc2ccc(C(=O)OC(C)C)cc2)nnc1-c1cccs1	MC4R barr agon 23 | MC4R barr ag inactive | MOR-DOR barr ag inactive
Cc1ccsc1/C=N/n1c(-c2cc(-c3ccccc3)n[nH]2)n[nH]c1=S	MC4R barr agon 12 | MC4R barr ag inactive | MOR-DOR barr ag inactive
Cc1ccc(C(=O)Cn2c(C(=O)/C=C/c3ccccc3)nc3ccccc32)cc1	MC4R barr agon 20 | MC4R barr ag 21 | MOR-DOR barr ag inactive
C[C@@H]1CN([C@H](C)CO)C(=O)CCCn2nncc2CO[C@H]1CN(C)C(=O)c1ccncc1	none (no result: Calb FLC, Efflux pump mplx)
Cn1cccc1C(=O)OCC(=O)Nc1sccc1C#N	none (no result: Calb FLC)
CC(=O)Nc1ccc(NC(=S)NC(=O)c2ccc(-c3ccccc3)cc2)cc1	MC4R barr agon 36 | MC4R barr ag inactive | MOR-DOR barr ag inactive
COC(=O)C1=C(C)N(Cc2cccc(C(F)(F)F)c2)C(=NCc2ccc(OC)cc2)NC1c1cccc(C(F)(F)F)c1 (stereo not given)	none (no result: H9c2 TAG inh, MC4R barr agon, Calb FLC, MC4R antag cAMP, Efflux pump mplx)
Nc1[nH]c(C(=O)c2ccc(Br)cc2)c(-c2ccccn2)c1C(=O)NCCc1c[nH]c2ccccc12	none (no result: H9c2 TAG inh, MC4R barr agon, Calb FLC, MC4R antag cAMP, Efflux pump mplx)
Cc1n[nH]c(C)c1S(=O)(=O)N(CC(=O)N1CCc2ccccc21)c1ccc(C(C)C)cc1	MC4R barr agon 13 | MC4R barr ag inactive | MOR-DOR barr ag inactive
Cc1cccc(C(C)C)c1NC(=O)COC(=O)c1cccc(S(=O)(=O)N2CCc3ccccc3C2)c1	MC4R barr agon 18 (no result: H9c2 TAG inh) | MC4R barr ag 8.6 | MOR-DOR barr ag inactive
Cc1cc(Nc2ccc(F)c(F)c2)nc(-c2ccccc2O)n1	MC4R barr agon 14 | MC4R barr ag inactive | MOR-DOR barr ag inactive
CC(Sc1nnc(NC2CC2)s1)C(=O)Nc1ccc(N2CCOCC2)cc1 (stereo not given)	none (no result: Calb FLC, Efflux pump mplx)
CC(C)=CCC/C(C)=C/C=N/NC(=O)c1ccc([N+](=O)[O-])cc1	MC4R barr agon 15 (no result: H9c2 TAG inh) | MC4R barr ag inactive | MOR-DOR barr ag inactive
CCn1c(=O)c(C(=O)Nc2ncccc2O)c(O)c2ccccc21	none
CC1=Nc2ccccc2/C1=C/c1sc(=S)n(-c2cccc(C(=O)O)c2)c1O	none (no result: Efflux pump mplx)
COc1cc(/C=N/N=C(/N)c2nonc2N)cc(Br)c1OCc1ccccc1C	MC4R barr agon 16 | MC4R barr ag inactive | MOR-DOR barr ag inactive
O=C(Nc1nc(-c2ccccn2)cs1)c1ccco1	none
Cc1noc(C)c1COc1ccccc1C(=O)N(C)CC(=O)Nc1ccc(F)cc1	none
COc1ccc(-c2oc3ccc(-c4ccc5c(c4)OCO5)cc3c2C#CC2(O)CCCCC2)cc1	MC4R barr agon 15 | MC4R barr ag 17 | MOR-DOR barr ag inactive
CN(Cc1ccccc1)C(=S)NC(=O)c1ccc(-c2ccccc2)cc1	MC4R barr agon 28 (no result: H9c2 TAG inh) | MC4R barr ag inactive | MOR-DOR barr ag inactive
COc1ccccc1NC(=O)NCc1ccco1	none
Oc1ccc(Nc2ncnc3scc(-c4ccccc4)c23)cc1	MC4R barr agon 12 (no result: H9c2 TAG inh) | MC4R barr ag inactive | MOR-DOR barr ag inactive
CC(=O)Nc1ccc(NC(=O)c2nc(S(=O)(=O)Cc3ccccc3)ncc2Cl)cc1	none (no result: H9c2 TAG inh)
C=CCNC(=S)N/N=C/c1ccc(-c2ccc(Cl)cc2Cl)o1	MC4R barr agon 10 | MC4R barr ag inactive | MOR-DOR barr ag inactive
CCc1cc2ccc(OC)cc2nc1SCC(=O)NNC(=O)c1ccco1	none
COc1ccc(C(=O)c2cn(-c3cccc(Br)c3)nc2C(C)=O)cc1	MC4R barr agon 15 | MC4R barr ag inactive | MOR-DOR barr ag inactive
O=C(/C=C/c1cccs1)c1ccc([N+](=O)[O-])cc1	MC4R barr agon 11 | MC4R barr ag inactive | MOR-DOR barr ag inactive
